This note sets out measurements from ChEMBL document CHEMBL5107950, “Structure-based design of haloperidol analogues as inhibitors of acetyltransferase Eis from Mycobacterium tuberculosis to overcome kanamycin resistance” (RSC Med Chem, 2021).

Assay [1] has as its system Mycobacterium tuberculosis variant bovis. The assay is described as follows: Antibacterial activity against Mycobacterium bovis BCG ATCC 35734 in presence of clarithromycin by checkerboard assay. The assay is classed as functional, organism-based. The gist of the method:
(§1)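 Checkerboard in 96-well plates. Antibiotic two-fold serially diluted along columns, haloperidol derivative two-fold along rows. Bacteria prepared as for the MIC determination. MICs alone and in combination used to calculate FICI. At least duplicate independent trials.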

For assay [2] the test system is unchanged. The assay can be described thus: Synergistic antibacterial activity against Mycobacterium bovis BCG ATCC 35734 in presence of spectinomycin by checkerboard assay. Format: functional, organism-based. A digest of the protocol: as §1
For assay [3] the test system is unchanged. The assay is described as follows: Antibacterial activity against Mycobacterium bovis BCG ATCC 35734 assessed as inhibition of bacterial growth incubated upto 3 weeks hrs by resazurin dye based double-dilution method. Format: functional. The settings on record: BCG ATCC 35734, 504 h. The gist of the method: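 Double-dilution broth MIC. Media: M. smegmatis, Mueller-Hinton; M. abscessus, 7H9 + 0.05% Tween80 + 0.4% glycerol; mc²6230, 7H9 + 0.05% tyloxapol, 0.5% glycerol, 10% OADC, 0.2% casamino acids, 24 µg/mL pantothenate; other mycobacteria, 7H9 + 0.05% Tween80, 0.4% glycerol, 10% ADC. Inoculum from agar set to 0.5 McFarland, then diluted 1:100.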
For orientation: Resazurin is reduced to fluorescent resorufin, in cell work by metabolically active cells.

Assay [4] shares this test system. The assay can be described thus: Antibacterial activity against Mycobacterium bovis BCG ATCC 35734 in presence of clofazimine by checkerboard assay. Format: functional, organism-based. The gist of the method:
as §1

SMILES strings stand for the structures. Values after ≈ are worked out from the molar mass of the structure shown. Active and inactive are the calls of the source. Some results are limits rather than exact numbers.

Usually MIC stands for the smallest concentration in the dilution series that meets the test's criterion for growth inhibition. As to `O=C(CCCN1CCC(O)(c2ccc(Cl)cc2)CC1)c1ccc(Cl)cc1` [CHLOROHALOPERIDOL], the outcome in assay [1], in assay [2] and in assay [4] was Active. For the same molecule, the minimum inhibitory concentration (MIC) in assay [3] worked out at 62.5 µM (≈ 24.5 µg/mL).
Turning to `O=C(CCCN1CCC(O)CC1)c1ccc(F)cc1`, the minimum inhibitory concentration (MIC) in assay [3] is over 62.5 µM.
For the molecule `CC1CC(C)CN(CCCOc2ccc(F)cc2)C1` (stereo not drawn), the MIC in assay [3] was 15.6 µM (≈ 4.14 µg/mL).
The same measure, in the same setting: the same measure for `O=C(CCCN1CCCCC1)c1ccc(F)cc1` [PRIMAPERONE]: over 62.5 µM; for `Cc1ccc(S(=O)(=O)N2CCC(O)(c3ccc(Cl)cc3)CC2)cc1`: over 62.5 µM; for `O=C(CN1CCC(O)(c2ccc(Cl)cc2)CC1)c1ccc(F)cc1`: over 62.5 µM.
`CC(C)(C)c1ccc(C(=O)CCCN2CCC(O)(c3ccc(F)cc3)CC2)cc1`: the minimum inhibitory concentration (MIC) in assay [3] worked out at 15.6 µM (≈ 6.2 µg/mL).
For `O=C(CCCN1CCC(O)(c2ccc(Cl)cc2)CC1)c1ccc(Br)cc1`, the MIC in assay [3] is over 62.5 µM.
As to `CCc1ccc(C(=O)CCCN2CCC(O)(c3ccc(Cl)cc3)CC2)cc1`, the minimal inhibitory concentration (MIC) in assay [3] was 2 µM (≈ 0.772 µg/mL).
Take `O=C(CCCN1CC=C(c2ccc(Cl)cc2)CC1)c1ccc(F)cc1`: in assay [3], the minimal inhibitory concentration (MIC) stood at 15.6 µM (≈ 5.58 µg/mL).
In the case of `O=C(CCCN1CCC(O)(c2ccc(Cl)cc2)CC1)c1ccccc1`, the minimum inhibitory concentration (MIC) in assay [3] turned out to be 62.5 µM (≈ 22.4 µg/mL).
Turning to `NNC(=O)c1ccncc1` [ISONIAZID], the MIC in assay [3] was at most 1 µM.
The same measure, in the same setting: then `CC1CCCCN1CCCOc1ccc(F)cc1` (stereo not drawn), with 3.9 µM (≈ 0.98 µg/mL); and `Cc1ccc(C(=O)CCCN2CCC(O)(c3ccc(Cl)cc3)CC2)cc1`, with 15.6 µM (≈ 5.8 µg/mL).
On to `O=C(CCCN1CCC(O)(c2ccc(F)cc2)CC1)c1ccc(Cl)cc1`, for which the outcome in assay [1], in assay [2] and in assay [4] was Active. The minimal inhibitory concentration (MIC) in assay [3] is over 62.5 µM.
Turning to `O=C(CCCN1CCC(O)(c2ccc(Br)cc2)CC1)c1ccc(F)cc1` [BROMPERIDOL], the MIC in assay [3] came to 62.5 µM (≈ 26.3 µg/mL).
On to `CC(C)(C)c1ccc(C(=O)CCCN2CCC(O)(c3ccc(Br)cc3)CC2)cc1`, for which the MIC in assay [3] was 3.9 µM (≈ 1.79 µg/mL).
Regarding `CC(=O)CCCN1CCC(O)(c2ccc(Cl)cc2)CC1`, in assay [3], the minimal inhibitory concentration (MIC) is over 62.5 µM.
With `O=C(CCCN1CCC(O)(c2ccc(Br)cc2)CC1)c1ccc(Cl)cc1`, the outcome in assay [1], in assay [2] and in assay [4] was Active. Also, the minimum inhibitory concentration (MIC) in assay [3] was 15.6 µM (≈ 6.81 µg/mL).
On to `COc1ccc(C(=O)CCCN2CCC(O)(c3ccc(Br)cc3)CC2)cc1`, for which, in assay [3], the minimal inhibitory concentration (MIC) came out at 62.5 µM (≈ 27 µg/mL).
Still for that read-out and setting: the same measure for `CC(C)c1ccc(C(=O)CCCN2CCC(O)(c3ccc(Cl)cc3)CC2)cc1`: 1 µM (≈ 0.4 µg/mL); for `CC(C)(C)c1ccc(C(=O)CCCN2CCC(O)(c3ccc(Cl)cc3)CC2)cc1`: 3.9 µM (≈ 1.61 µg/mL).
`O=C(CCCN1CCC(O)(c2ccc(Cl)cc2)CC1)c1ccc(F)cc1` [HALOPERIDOL]: the MIC in assay [3] was 62.5 µM (≈ 23.5 µg/mL).
On the same count and under the same terms, then `O=C(CCCN1CCC(c2ccc(Cl)cc2)CC1)c1ccc(F)cc1`, with 62.5 µM (≈ 22.5 µg/mL); and `O=C(CCCN1CCC(O)(c2ccc(Br)cc2)CC1)c1ccc(Br)cc1`, with over 62.5 µM.
On the same count and under the same terms, the same measure for `Fc1ccc(OCCCN2CCC(c3ccccc3)CC2)cc1`: over 62.5 µM; for `COc1ccc(C(=O)CCCN2CCC(O)(c3ccc(Cl)cc3)CC2)cc1`: over 62.5 µM; for `CC1CC(C)CN(CCCC(=O)c2ccc(C(C)(C)C)cc2)C1` (stereo not drawn): 31.3 µM (≈ 9.88 µg/mL).
The same measure, in the same setting: the same measure for `COc1ccc(C(=O)CCCN2CCC(O)(c3ccc(F)cc3)CC2)cc1`: over 62.5 µM; for `O=C(CCCN1CCC(O)(c2ccc(F)cc2)CC1)c1ccc(Br)cc1`: 62.5 µM (≈ 26.3 µg/mL); for `O=C(CCCN1CCC(O)(c2ccc(F)cc2)CC1)c1ccccc1`: over 62.5 µM.
Take `O=C(CCCN1CCC(O)(c2ccc(F)cc2)CC1)c1ccc(F)cc1`: the minimal inhibitory concentration (MIC) in assay [3] was over 62.5 µM.
On the same count and under the same terms, the same measure for `O=C(CCCN1CCC(O)(c2ccccc2)CC1)c1ccc(F)cc1`: over 62.5 µM; for `O=C(CCCN1CCC(O)(c2ccc(Br)cc2)CC1)c1ccccc1`: over 62.5 µM.
